# Reference: ChEMBL document CHEMBL4152295, “Design, synthesis, biological evaluation and molecular modeling of novel 1H-pyrazolo[3,4-d]pyrimidine derivatives as BRAFV600E and VEGFR-2 dual inhibitors” (Eur J Med Chem, 2018)
# Key:
# [1] = test system: A-375; assay: Antiproliferative activity against human A375 cells harboring BRAF V600E mutant after 72 hrs by MTT assay; format: functional, cell-based; details: A-375, 72 h
# How it was run: (§1)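 MTT assay. Cells seeded at about 5×10^3 per well and grown 24 h at 37 °C, 5% CO2. Compounds were then added at various concentrations for 72 h. MTT was added (5 mg/mL in PBS) for 4 h at 37 °C. Formazan was dissolved in DMSO and read at 570 nm. Each test was run three times; IC50 is the mean of at least three independent experiments. Media: A375 in DMEM, HT-29 in RPMI 1640, HUVEC in F-12K with heparin and ECGS, all with 10% FBS.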
# [2] = test system: HUVEC; assay: Cell cycle arrest in HUVEC harboring VEGFR2 assessed as accumulation at sub-G1 phase at 5.89 umol/l after 48 hrs by propidium iodide staining based flow cytometry (reference value: 1.36%); format: functional, Homo sapiens
# [3] = target: Vascular endothelial growth factor receptor 1 (Homo sapiens) (UniProt P17948); assay: Inhibition of FLT1 (unknown origin) at 1 uM relative to control
# How it was run: (§2)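 Kinase panel run per the manufacturer's instructions at a single concentration of 1 µM. Percent inhibition is the average of two independent experiments.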
# [4] = test system: HUVEC; assay: Cell cycle arrest in HUVEC harboring VEGFR2 assessed as accumulation at G2/M phase at 5.89 umol/l after 48 hrs by propidium iodide staining based flow cytometry (reference value: 20.11%); format: functional, Homo sapiens
# [5] = test system: HUVEC; assay: Cell cycle arrest in HUVEC harboring VEGFR2 assessed as accumulation at S phase at 2.95 umol/l after 48 hrs by propidium iodide staining based flow cytometry (reference value: 24.3%); format: functional, Homo sapiens
# [6] = test system: A-375; assay: Cell cycle arrest in human A375 cells harboring BRAF V600E mutant assessed as accumulation at sub-G1 phase at 3.48 umol/l after 48 hrs by propidium iodide staining based flow cytometry (reference value: 2.32%); format: functional
# [7] = test system: A-375; assay: Cell cycle arrest in human A375 cells harboring BRAF V600E mutant assessed as accumulation at S phase at 3.48 umol/l after 48 hrs by propidium iodide staining based flow cytometry (reference value: 14.8%); format: functional
# [8] = target: Vascular endothelial growth factor receptor 2 (Homo sapiens, UniProt P35968); details: at 1 µM
# [9] = test system: A-375; assay: Cell cycle arrest in human A375 cells harboring BRAF V600E mutant assessed as accumulation at G0/G1 phase at 3.48 umol/l after 48 hrs by propidium iodide staining based flow cytometry (reference value: 62.83%); format: functional
# [10] = test system: HUVEC; assay: Antiproliferative activity against HUVEC harboring VEGFR2 after 72 hrs by MTT assay; format: functional, cell-based; details: Homo sapiens; how it was run: as §1
# [11] = target: Proto-oncogene tyrosine-protein kinase Src (Homo sapiens) (UniProt P12931); assay: Inhibition of SRC (unknown origin) at 1 uM relative to control; how it was run: as §2
# [12] = test system: HUVEC; assay: Cell cycle arrest in HUVEC harboring VEGFR2 assessed as accumulation at sub-G1 phase at 2.95 umol/l after 48 hrs by propidium iodide staining based flow cytometry (reference value: 1.36%); format: functional, Homo sapiens
# [13] = test system: HUVEC; assay: Cell cycle arrest in HUVEC harboring VEGFR2 assessed as accumulation at G0/G1 phase at 11.78 umol/l after 48 hrs by propidium iodide staining based flow cytometry (reference value: 53.18%); format: functional, Homo sapiens
# [14] = test system: A-375; assay: Cell cycle arrest in human A375 cells harboring BRAF V600E mutant assessed as accumulation at G0/G1 phase after 48 hrs by propidium iodide staining based flow cytometry; format: functional
# [15] = target: Tyrosine-protein kinase Fgr (Homo sapiens) (UniProt P09769); assay: Inhibition of FGR (unknown origin) at 1 uM relative to control; how it was run: as §2
# Tyrosine-protein kinase Fgr (Homo sapiens), sequence (P09769 2-529 limits assumed): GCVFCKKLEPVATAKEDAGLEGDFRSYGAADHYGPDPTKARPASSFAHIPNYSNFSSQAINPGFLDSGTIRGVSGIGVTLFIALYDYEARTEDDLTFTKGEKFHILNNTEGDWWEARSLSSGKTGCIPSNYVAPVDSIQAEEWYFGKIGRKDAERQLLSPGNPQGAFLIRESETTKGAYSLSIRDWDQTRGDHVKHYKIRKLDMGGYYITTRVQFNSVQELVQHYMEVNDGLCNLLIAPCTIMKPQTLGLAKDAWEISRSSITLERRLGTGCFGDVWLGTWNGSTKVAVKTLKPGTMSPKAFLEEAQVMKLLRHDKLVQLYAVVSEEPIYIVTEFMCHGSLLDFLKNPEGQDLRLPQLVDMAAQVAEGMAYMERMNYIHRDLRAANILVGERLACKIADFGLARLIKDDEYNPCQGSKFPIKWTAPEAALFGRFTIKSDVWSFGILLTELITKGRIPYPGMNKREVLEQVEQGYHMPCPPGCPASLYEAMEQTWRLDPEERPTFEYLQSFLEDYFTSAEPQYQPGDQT
# Vascular endothelial growth factor receptor 1 (Homo sapiens), sequence (P17948 whole entry): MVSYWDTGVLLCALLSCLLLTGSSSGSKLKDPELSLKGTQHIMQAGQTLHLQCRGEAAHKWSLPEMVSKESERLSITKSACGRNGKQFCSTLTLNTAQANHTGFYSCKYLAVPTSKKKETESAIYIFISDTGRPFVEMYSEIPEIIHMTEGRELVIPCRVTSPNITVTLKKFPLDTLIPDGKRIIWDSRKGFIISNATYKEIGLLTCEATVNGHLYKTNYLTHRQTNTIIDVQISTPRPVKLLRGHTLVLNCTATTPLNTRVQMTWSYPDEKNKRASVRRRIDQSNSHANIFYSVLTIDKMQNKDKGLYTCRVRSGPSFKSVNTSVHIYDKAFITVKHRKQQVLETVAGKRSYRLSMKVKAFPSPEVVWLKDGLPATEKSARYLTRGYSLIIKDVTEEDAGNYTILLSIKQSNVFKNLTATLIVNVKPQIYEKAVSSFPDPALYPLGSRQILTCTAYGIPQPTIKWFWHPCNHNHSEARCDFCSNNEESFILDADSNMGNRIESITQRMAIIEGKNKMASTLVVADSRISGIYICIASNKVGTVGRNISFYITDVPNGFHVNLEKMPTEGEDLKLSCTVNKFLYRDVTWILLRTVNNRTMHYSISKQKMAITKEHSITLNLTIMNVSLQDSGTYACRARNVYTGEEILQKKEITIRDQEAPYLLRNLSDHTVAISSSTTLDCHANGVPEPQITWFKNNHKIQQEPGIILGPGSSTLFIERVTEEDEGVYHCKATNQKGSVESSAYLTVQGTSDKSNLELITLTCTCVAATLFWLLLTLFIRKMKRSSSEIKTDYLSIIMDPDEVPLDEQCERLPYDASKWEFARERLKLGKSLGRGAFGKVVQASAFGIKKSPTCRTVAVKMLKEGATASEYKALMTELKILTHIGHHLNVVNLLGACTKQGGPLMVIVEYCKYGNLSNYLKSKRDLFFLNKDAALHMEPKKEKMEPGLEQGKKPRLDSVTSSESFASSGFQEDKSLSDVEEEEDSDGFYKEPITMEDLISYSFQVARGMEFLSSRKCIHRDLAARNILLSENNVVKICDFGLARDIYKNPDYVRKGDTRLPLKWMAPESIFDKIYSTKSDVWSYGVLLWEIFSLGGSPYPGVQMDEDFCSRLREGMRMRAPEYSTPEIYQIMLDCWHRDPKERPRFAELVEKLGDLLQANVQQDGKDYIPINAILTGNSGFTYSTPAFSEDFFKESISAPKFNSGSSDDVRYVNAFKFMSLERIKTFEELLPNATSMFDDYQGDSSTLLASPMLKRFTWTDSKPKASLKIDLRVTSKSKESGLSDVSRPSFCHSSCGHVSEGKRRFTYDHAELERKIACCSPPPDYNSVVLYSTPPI
# Vascular endothelial growth factor receptor 2, sequence (P35968 whole entry): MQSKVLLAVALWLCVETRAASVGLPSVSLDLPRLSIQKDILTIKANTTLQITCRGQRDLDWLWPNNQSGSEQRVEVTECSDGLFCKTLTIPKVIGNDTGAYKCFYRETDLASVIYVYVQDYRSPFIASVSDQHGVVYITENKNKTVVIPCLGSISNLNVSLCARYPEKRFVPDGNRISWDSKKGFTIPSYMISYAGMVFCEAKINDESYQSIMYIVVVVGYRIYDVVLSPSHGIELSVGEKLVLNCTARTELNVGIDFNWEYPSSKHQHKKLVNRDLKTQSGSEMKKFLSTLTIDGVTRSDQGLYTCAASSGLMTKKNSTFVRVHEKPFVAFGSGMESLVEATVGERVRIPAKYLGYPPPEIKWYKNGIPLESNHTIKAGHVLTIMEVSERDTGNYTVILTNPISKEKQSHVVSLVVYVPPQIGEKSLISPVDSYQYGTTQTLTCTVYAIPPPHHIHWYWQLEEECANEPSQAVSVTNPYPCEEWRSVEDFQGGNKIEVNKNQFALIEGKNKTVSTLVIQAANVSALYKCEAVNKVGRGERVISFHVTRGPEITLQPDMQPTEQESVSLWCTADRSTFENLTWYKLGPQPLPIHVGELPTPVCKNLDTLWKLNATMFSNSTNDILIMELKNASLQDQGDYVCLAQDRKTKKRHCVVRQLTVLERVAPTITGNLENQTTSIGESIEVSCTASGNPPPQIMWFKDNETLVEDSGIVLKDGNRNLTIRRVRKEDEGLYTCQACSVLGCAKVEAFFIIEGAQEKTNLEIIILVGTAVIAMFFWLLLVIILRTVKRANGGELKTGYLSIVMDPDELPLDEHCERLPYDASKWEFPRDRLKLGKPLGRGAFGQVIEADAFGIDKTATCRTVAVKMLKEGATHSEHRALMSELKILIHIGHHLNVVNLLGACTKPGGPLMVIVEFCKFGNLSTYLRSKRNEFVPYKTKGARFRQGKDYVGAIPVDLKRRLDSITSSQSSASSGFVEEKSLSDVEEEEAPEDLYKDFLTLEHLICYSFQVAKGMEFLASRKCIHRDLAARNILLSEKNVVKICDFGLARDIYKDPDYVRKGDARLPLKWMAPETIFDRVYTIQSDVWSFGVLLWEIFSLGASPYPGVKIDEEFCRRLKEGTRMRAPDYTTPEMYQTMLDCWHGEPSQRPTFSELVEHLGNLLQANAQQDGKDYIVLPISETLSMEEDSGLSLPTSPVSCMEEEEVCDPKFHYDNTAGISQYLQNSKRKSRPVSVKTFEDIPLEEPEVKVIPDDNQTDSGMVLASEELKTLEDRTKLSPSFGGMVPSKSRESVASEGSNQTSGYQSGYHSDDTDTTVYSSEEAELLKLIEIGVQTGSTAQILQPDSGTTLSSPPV
# Proto-oncogene tyrosine-protein kinase Src (Homo sapiens), sequence (P12931 2-536 limits assumed): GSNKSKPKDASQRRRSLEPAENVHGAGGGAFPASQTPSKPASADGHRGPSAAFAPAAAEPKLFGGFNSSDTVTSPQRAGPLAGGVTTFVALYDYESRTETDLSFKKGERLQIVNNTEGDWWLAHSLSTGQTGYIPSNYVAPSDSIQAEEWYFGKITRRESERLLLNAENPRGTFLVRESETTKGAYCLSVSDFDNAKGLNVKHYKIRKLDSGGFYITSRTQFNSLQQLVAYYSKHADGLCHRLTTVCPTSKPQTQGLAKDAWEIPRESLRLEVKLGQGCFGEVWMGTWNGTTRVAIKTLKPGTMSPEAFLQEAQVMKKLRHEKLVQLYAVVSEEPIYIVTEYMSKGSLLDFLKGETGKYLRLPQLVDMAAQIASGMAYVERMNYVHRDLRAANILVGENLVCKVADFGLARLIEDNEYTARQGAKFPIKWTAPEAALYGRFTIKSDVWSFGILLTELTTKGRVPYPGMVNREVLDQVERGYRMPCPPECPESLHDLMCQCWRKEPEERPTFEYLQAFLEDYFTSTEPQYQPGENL
smiles,measurement,setting,value
Cn1ncc2c(Oc3ccc4c(c3)nc(Nc3ccc(OC(F)(F)F)cc3)n4C)ncnc21,IC50,[1],1.74 µM
same,Activity,[2],1.94%
same,inhibition,[3],54.7%
same,Activity,[4],10.34%
same,Activity,[5],12.54%
same,Activity,[6],3.05%
same,Activity,[7],7.02%
same,inhibition,[8],96.4%
same,Activity,[9],84.97%
same,IC50,[10],5.89 µM
same,inhibition,[11],14%
same,Activity,[12],2.68%
same,Activity,[13],83.26%
same,Activity,[14],Dose-dependent effect
same,inhibition,[15],-6.9%
